From ChEMBL document CHEMBL1828600, “Derivatives of pyrrolo[3,4-d]pyridazinone, a new class of analgesic agents” (Eur J Med Chem, 2011) come the findings set out here.

Each structure is given as a SMILES string. Activity calls are given as the source filed them.

Data set [1] deals with Mus musculus. The experiment in a line: Analgesic activity in Albino-Swiss mouse assessed as inhibition of heat-induced paw licking or jumping behavior administered as ip measured after 30 mins for 45 secs by Eddy and Leimbach's hot plate method. The class given is functional. The gist of the method: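 Compound i.p. in 0.5% methylcellulose suspension (10 ml/kg), groups of 6–8 mice. Placed on plate at 54–56 °C; latency to forepaw licking or jumping timed by stop-watch before and 30 min after dosing, 45 s cut-off. Latency prolongation compared statistically. Morphine 1, 3, 6 mg/kg and acetylsalicylic acid 100–400 mg/kg i.p. as references.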

Data set [2] is filed under the species Mus musculus. The data set is described as follows: Ratio of acetylsalicylic acid ED50 to compound ED50 for analgesic activity in Albino-Swiss mouse assessed as protection against phenylbenzoquinone-induced writhing. The class given is functional. The gist of the method: (§1)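 Mice (groups of 6–8) dosed i.p. at 3.125–50 mg/kg as 0.5% methylcellulose suspension; 30 min later 0.02% phenylbenzoquinone (ethanol–water 5:95) 0.25 ml i.p. Writhes counted for 10 min starting 5 min after irritant. % effect versus control writhing count; ED50 with confidence limits by Litchfield and Wilcoxon.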

Data set [3] in a line: Acute toxicity in ip dosed Albino-Swiss mouse. Type of data set: organism-based. Conditions: in vivo. The gist of the method:
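Mice (20–24 g) given compound i.p. as 0.5% methylcellulose suspension, 10 ml/kg, in rising doses up to 2000 mg/kg; six animals per dose. Deaths counted at 24 h, general behaviour watched for 6 h. LD50 by Litchfield and Wilcoxon.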

Data set [4] has as its system Mus musculus. The experiment in a line: Analgesic activity in Albino-Swiss mouse assessed as protection against phenylbenzoquinone-induced writhing administered as ip 30 mins before phenylbenzoquinone challenge measured after 5 mins. Type of data set: functional. The gist of the method: as §1
Data set [5] addresses Mu-type opioid receptor (Rattus norvegicus, UniProt P33535). The data set is described as follows: Displacement of [3H]-dihydromorphine from mu opioid receptor in rat cerebral cortex by liquid scintillation counting. Type of data set: tissue-based. The gist of the method:
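Rat cerebral cortex homogenised in 50 mM Tris-HCl pH 7.6, washed by centrifugation at 48,000 × g, preincubated 30 min at 37 °C to remove endogenous opioids. Membranes incubated with 0.2 nM [3H]dihydromorphine and 7–8 compound concentrations (10^-11–10^-4 M); nonspecific binding with levallorphan. Filtration on GF/C, two washes, scintillation counting, duplicates. Result given as Ki.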

The species entered for data set [6] is Mus musculus. The experiment in a line: Ratio of morphine ED50 to compound ED50 for analgesic activity in Albino-Swiss mouse by Eddy and Leimbach's hot plate method. The class given is functional.
Data set [7] relates to Mus musculus. The data set is described as follows: Toxicity in ip dosed Albino-Swiss mouse assessed as decrease in locomotor activity at hot plate test ED50 after 1 hr. Type of data set: organism-based. Details: scale not given: the % may be the effect or the level left. Particulars: in vivo. The gist of the method:
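Mice (Albino-Swiss, 20–24 g) received compound i.p. as a 0.5% methylcellulose suspension (10 ml/kg). After 30 min, each mouse was put alone for a 30-min session in a circular photoresistor actometer (30 cm diameter, two photocells, impulse counter), which counted movements.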

Data set [8] deals with Mus musculus. The experiment in a line: Analgesic activity in Albino-Swiss mouse assessed as inhibition of heat-induced paw licking or jumping behavior at 200 mg/kg, ip measured after 30 mins for 45 secs by Eddy and Leimbach's hot plate method. Details: dose 200 mg/kg. Type of data set: functional, organism-based. The gist of the method:
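Albino-Swiss mice (20–24 g), groups of 6–8, dosed i.p. as a suspension in 0.5% methylcellulose (10 ml/kg). Each mouse was placed on a metal plate at 54–56 °C, and time to forepaw licking or jumping was stopwatch-timed before and 30 min after dosing, with a 45 s cut-off. Latency prolongation was compared by Student's t-test.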

Chain of Mu-type opioid receptor (P33535 whole entry): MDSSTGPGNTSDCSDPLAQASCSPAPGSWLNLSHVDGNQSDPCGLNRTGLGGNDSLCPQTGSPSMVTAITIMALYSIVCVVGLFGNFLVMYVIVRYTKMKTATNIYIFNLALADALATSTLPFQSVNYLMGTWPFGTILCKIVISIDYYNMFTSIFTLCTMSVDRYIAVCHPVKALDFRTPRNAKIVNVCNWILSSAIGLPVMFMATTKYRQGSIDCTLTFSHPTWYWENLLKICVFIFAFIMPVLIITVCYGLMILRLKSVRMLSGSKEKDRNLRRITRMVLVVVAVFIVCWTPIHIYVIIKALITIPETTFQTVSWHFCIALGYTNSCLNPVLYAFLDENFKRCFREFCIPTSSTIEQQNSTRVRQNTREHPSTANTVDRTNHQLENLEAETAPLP

With `Cc1c2c(=O)[nH]n(CCN3CCN(c4ccccc4Cl)CC3)c(=O)c2c(C)n1-c1ccccc1`, in data set [1], the ED50 entry is “inactive”. Further, the “Ratio ED50” value in data set [2] is listed as 100. Besides, in data set [3], the LD50 was more than 2000 mg/kg. In data set [4], the ED50 came out at 3.77 mg/kg.
Turning to `Cc1c2c(=O)[nH]n(CCN3CCN(c4ccccn4)CC3)c(=O)c2c(C)n1-c1ccccc1`, the ED50 entry in data set [1] was “inactive”. Further, in data set [2], the “Ratio ED50” value was determined as 100. Moreover, the LD50 in data set [3] was more than 2000 mg/kg. The ED50 in data set [4] was found to be 6.84 mg/kg.
Compound `COc1cccc(C2(O)CCCCC2CN(C)C)c1` (centres undefined) [TRAMADOL] gave a Ki in data set [5] of 2.4 µM.
Turning to `COc1ccccc1N1CCN(CCn2[nH]c(=O)c3c(C)n(-c4ccccc4)c(C)c3c2=O)CC1`, the ED50 entry in data set [1] was “inactive”. Also, the “Ratio ED50” value in data set [2] is 100. Besides, in data set [3], the LD50 was more than 2000 mg/kg. In addition, the ED50 in data set [4] was found to be 8.02 mg/kg.
Consider `Cc1ccc(Cl)cc1N1CCN(CCn2[nH]c(=O)c3c(C)n(-c4ccccc4)c(C)c3c2=O)CC1`, for which the ED50 was determined as 10.3 mg/kg in data set [1] (0.5 h) and 0.55 mg/kg in data set [4]. For the same compound, the results for the “Ratio ED50” value in data set [2] and in data set [6] were 100 and 3, respectively. The LD50 in data set [3] is more than 2000 mg/kg. In addition, the Activity in data set [7] amounted to 45%. The IC50 in data set [5] is 5.6 µM. Further, in data set [5], the Ki stood at 2.6 µM.
For `Cc1c2c(=O)[nH]n(CCN3CCN(Cc4ccccc4)CC3)c(=O)c2c(C)n1-c1ccccc1`, the ED50 entry in data set [1] was “inactive”. In addition, in data set [2], the “Ratio ED50” value is 100. This compound showed an LD50 in data set [3] of more than 2000 mg/kg. In addition, the ED50 in data set [4] stood at 0.04 mg/kg.
For `C=CCN1CC[C@]23CCCC[C@H]2[C@H]1Cc1ccc(O)cc13` [LEVALLORPHAN], the IC50 in data set [5] is 0.000634 µM.
As to `CN1CC[C@]23c4c5ccc(O)c4O[C@H]2[C@@H](O)C=C[C@H]3[C@H]1C5` [MORPHINE], the ED50 in data set [1] (0.5 h) was 3.5 mg/kg; in data set [4], 2.44 mg/kg.
For the compound `Cc1c2c(=O)[nH]n(CCN3CCN(c4ccccc4)CC3)c(=O)c2c(C)n1-c1ccccc1`, the ED50 result in data set [1] is “inactive”. For the same compound, the “Ratio ED50” value in data set [2] is 100. In data set [3], this compound came in with an LD50 of more than 2000 mg/kg. Moreover, the ED50 in data set [4] was found to be 1.48 mg/kg.
For the compound `Cc1c2c(=O)[nH]n(CCN3CCN(C/C=C/c4ccccc4)CC3)c(=O)c2c(C)n1-c1ccccc1`, in data set [1], the ED50 result is “inactive”. The “Ratio ED50” value in data set [2] was 100. Further, in data set [3], the LD50 is more than 2000 mg/kg. In addition, in data set [4], the ED50 is 1.25 mg/kg.
As for `COc1ccccc1N1CCN(CCCOc2nn(C)c(=O)c3c(C)n(-c4ccccc4)c(C)c23)CC1`, the ED50 result in data set [1] is “inactive”. Also, the LD50 in data set [3] was more than 2000 mg/kg. For the same compound, in data set [4], the ED50 is 11.2 mg/kg.
Consider `Cc1c2c(OCCCN3CCN(c4ccccc4)CC3)nn(C)c(=O)c2c(C)n1-c1ccccc1`, for which the ED50 entry in data set [1] was “inactive”. This compound also came in with an LD50 in data set [3] of 1420 mg/kg. Also, in data set [4], the ED50 worked out at 7.9 mg/kg.
For the compound `Cc1c2c(=O)[nH]n(CCN3CCN(c4ccccc4F)CC3)c(=O)c2c(C)n1-c1ccccc1`, the ED50 is 15 mg/kg in data set [1] (0.5 h) and 0.31 mg/kg in data set [4]. Further, the “Ratio ED50” value is reported as 100 in data set [2] and 3 in data set [6]. For the same compound, the LD50 in data set [3] is more than 2000 mg/kg. Moreover, in data set [7], the Activity turned out to be 20%. In addition, the IC50 in data set [5] stood at 24.2 µM. The compound further returned a Ki in data set [5] of 11.1 µM.
Take `Cc1c2c(=O)[nH]n(CCN3CCN(Cc4ccc5c(c4)OCO5)CC3)c(=O)c2c(C)n1-c1ccccc1`: in data set [1], the ED50 result is “inactive”. Moreover, in data set [2], the “Ratio ED50” value amounted to 100. The LD50 in data set [3] is more than 2000 mg/kg. In addition, the ED50 in data set [4] came out at 1.92 mg/kg.
Regarding `CC(=O)Oc1ccccc1C(=O)O`, in data set [8], the inhibition result is “inactive”.
Regarding `Cc1c2c(=O)[nH]n(CCN3CCC(Cc4ccccc4)CC3)c(=O)c2c(C)n1-c1ccccc1`, in data set [1], the ED50 result was “inactive”. The “Ratio ED50” value in data set [2] amounted to 100. The LD50 in data set [3] was more than 2000 mg/kg. Also, the ED50 in data set [4] is 1.91 mg/kg.
`Cc1c2c(=O)[nH]n(CCN3CCN(C(c4ccccc4)c4ccccc4)CC3)c(=O)c2c(C)n1-c1ccccc1`: the ED50 entry in data set [1] was “inactive”. The “Ratio ED50” value in data set [2] was 100. Also, the LD50 in data set [3] was more than 2000 mg/kg. For the same compound, the ED50 in data set [4] came out at 1.83 mg/kg.
`Cc1c2c(=O)[nH]n(CCN3CCN(c4cccc(C(F)(F)F)c4)CC3)c(=O)c2c(C)n1-c1ccccc1`: the ED50 in data set [1] (0.5 h) is 15.9 mg/kg; in data set [4] it was 1.23 mg/kg. Further, the results for the “Ratio ED50” value in data set [2] and in data set [6] were 100 and 3, respectively. This compound displayed an LD50 in data set [3] of more than 2000 mg/kg. Also, the Activity in data set [7] was determined as 20%.
